Data: ChEMBL document CHEMBL1122278, “Gastric antisecretory 9H-xanthen-9-amines” (1983)

What was measured:
Rattus norvegicus [1] = experiment: Gastric antisecretory activity in pylorus-ligated rat at a concentration of 50 mg/kg perorally, expressed as increase in mean pH.; type: functional; settings: route oral
In short: (§1)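 Male Carworth Farms rats (270–360 g), fasted 18 h with water; compound in PEG 200 by gavage 1 h before pylorus ligation under ether. Killed 2 h after ligation; juice centrifuged, volume and pH measured, supernatant titrated with NaOH to pH 7.4, output = volume × titre. Mean of six to seven animals against controls.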

Rattus norvegicus [2] = experiment: Gastric antisecretory activity in pylorus ligated rat at a concentration of 50 mg/kg perorally, expressed as % decrease in mean titratable acid output of gastric juice in treated vs. control groups.; type: functional; settings: route oral; in short: as §1
Rattus norvegicus [3] = experiment: Effect of intraduodenal administration of compound on acid secretion inhibition in the PLR; Value ranges from 0.5-2.7; type: functional
Rattus norvegicus [4] = experiment: Effect of intraduodenal administration of compound on acid secretion inhibition in the PLR; Value ranges from 0.9-4.7; type: functional
Rattus norvegicus [5] = experiment: Effect of peroral administration of compound on acid secretion inhibition in the PLR; Value ranges from 4.1-12.1; type: functional
Rattus norvegicus [6] = experiment: Effect of intraduodenal administration of compound on acid secretion inhibition in the PLR; Value ranges from 4.7-9; type: functional
Rattus norvegicus [7] = experiment: Effect of peroral administration of compound on acid secretion inhibition in the PLR; Value ranges from 8.8-14.7; type: functional
Rattus norvegicus [8] = experiment: Effect of peroral administration of compound on acid secretion inhibition in the PLR; NS means no significant dose response.; type: functional, organism-based
In short: (§2)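 Rats (male Carworth Farms, 270–360 g) fasted 18 h; compound in PEG 200 by gavage 1 h before pylorus ligation under ether, six per group. Gastric contents collected 2 h post-ligation; pH, volume, titre (NaOH to pH 7.4) measured, output = volume × titre.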

Rattus norvegicus [9] = experiment: Gastric antisecretory activity in pylorus-ligated rat at a concentration of 50 mg/kg po, expressed as increase in mean pH; NS means no significant change; type: functional, organism-based; set-up: dose 50 mg/kg; in short: as §1
Rattus norvegicus [10] = experiment: Gastric antisecretory activity in pylorus ligated rat at a concentration of 50 mg/kg po, expressed as % decrease in mean titratable acid output of gastric juice in treated vs. control groups; NS means no significant change.; type: functional, organism-based; set-up: dose 50 mg/kg; in short: as §1
Rattus norvegicus [11] = experiment: Gastric antisecretory activity in pylorus-ligated rat at a concentration of 50 mg/kg po, expressed as increase in mean pH; NS means no significant change.; type: functional, organism-based; set-up: dose 50 mg/kg; in short: as §1
Rattus norvegicus [12] = experiment: Effect of intraduodenal administration of compound on acid secretion inhibition in the PLR; Value ranges from 0.6-6.7; type: functional
Rattus norvegicus [13] = experiment: Effect of intraduodenal administration of compound on acid secretion inhibition in the PLR; Value ranges from 0.5-4.4; type: functional
Rattus norvegicus [14] = experiment: Effect of peroral administration of compound on acid secretion inhibition in the PLR; Value ranges from 4.0-13.6; type: functional; in short: as §2
Rattus norvegicus [15] = experiment: Effect of intravenous administration of compound on acid secretion inhibition in the PLR; Value ranges from 1.5-9.5; type: functional
In short: (§3)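 Male Carworth Farms rats (270–360 g), fasted 18 h, pylorus ligated under ether; compound in PEG 200 given intravenously at ligation, six rats per group. Gastric contents taken 2 h after ligation, centrifuged, titrated with NaOH to pH 7.4; output = volume × titre.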

Rattus norvegicus [16] = experiment: Effect of intravenous administration of compound on acid secretion inhibition in the PLR; Value ranges from 0.7-5.0; type: functional; in short: as §3
Rattus norvegicus [17] = experiment: Gastric antisecretory activity, in pylorus ligated rat (PLR,50 mg/kg po), expressed as % decrease in mean titratable acid output of gastric juice in treated vs. control groups; type: functional; in short: as §1
Rattus norvegicus [18] = experiment: Gastric antisecretory activity, in pylorus ligated rat (PLR,50 mg/kg po), expressed as increase in mean pH; type: functional; in short: as §1
Rattus norvegicus [19] = experiment: Effect of peroral administration of compound on acid secretion inhibition in the PLR;Value ranges from 3.6-12.2; type: functional; in short: as §2
Rattus norvegicus [20] = experiment: Effect of peroral administration of compound on acid secretion inhibition in the PLR; Value ranges from 4.3-16.3; type: functional; in short: as §2
Rattus norvegicus [21] = experiment: Effect of intraduodenal administration of compound on acid secretion inhibition in the PLR; Value ranges from 0.2-2.1; type: functional
Rattus norvegicus [22] = experiment: Effect of intravenous administration of compound on acid secretion inhibition in the PLR; Value ranges from 1.8-5.9; type: functional; in short: as §3
Rattus norvegicus [23] = experiment: Effect of intravenous administration of compound on acid secretion inhibition in the PLR; Value ranges from 4.0-19.3; type: functional; in short: as §3
Rattus norvegicus [24] = experiment: Effect of intraduodenal administration of compound on acid secretion inhibition in the PLR; Value ranges from 0.3-2.9; type: functional
Rattus norvegicus [25] = experiment: Effect of peroral administration of compound on acid secretion inhibition in the PLR; Value ranges from 2.6-8.5; type: functional; in short: as §2

| SMILES | Delta pH (Rattus norvegicus [1]) | Delta TAO (Rattus norvegicus [2]) | further results |
| --- | --- | --- | --- |
| c1ccc(CCCNC2c3ccccc3Oc3ccccc32)nc1 | 5.7 | 99 | – |
| CC(Cc1ccccn1)NC1c2ccccc2Oc2ccccc21 (stereo unspecified) | 3.8 | 89 | Acid output (Rattus norvegicus [3]): 1.3 u equiv of [H+] 2hr-1; Volume (Rattus norvegicus [4]): 2.2 ml 2hr-1; Acid output (Rattus norvegicus [5]): 7.3 u equiv of [H+] 2hr-1; ED50 (Rattus norvegicus [6]): 6.3 m equiv [H+] l-1; ED50 (Rattus norvegicus [7]): 11.4 m equiv [H+] l-1; ED50 (Rattus norvegicus [8]): Not significant |
| c1ccc(N2CCN(C3c4ccccc4Oc4ccccc43)CC2)nc1 | – | – | Delta pH (Rattus norvegicus [9]): Not significant; ED50 (Rattus norvegicus [10]): Not significant |
| c1ccc2c(c1)Oc1ccccc1C2Nc1nccs1 | – | – | Delta pH (Rattus norvegicus [9]): Not significant |
| CN1CCC(NC2c3ccccc3Oc3ccccc32)CC1 | 6.4 | 99 | – |
| CN1CCCN(C2c3ccccc3Oc3ccccc32)CC1 | 4.6 | 92 | – |
| c1ccc(NNC2c3ccccc3Oc3ccccc32)cc1 | – | – | Delta pH (Rattus norvegicus [9]): Not significant |
| O=C(NC1c2ccccc2Oc2ccccc21)c1ccccc1O | – | – | Delta TAO (Rattus norvegicus [10]): Not significant; Delta pH (Rattus norvegicus [11]): Not significant |
| O=C(NC1c2ccccc2Oc2ccccc21)OCc1ccccc1 | – | – | Delta TAO (Rattus norvegicus [10]): Not significant; Delta pH (Rattus norvegicus [11]): Not significant |
| O=S(=O)(NC1c2ccccc2Oc2ccccc21)c1ccccc1 | – | – | Delta pH (Rattus norvegicus [9]): Not significant; Delta TAO (Rattus norvegicus [10]): Not significant |
| c1ccc2c(c1)Oc1ccccc1C2NCCn1ccnc1 | 5.8 | 98 | ED50 (Rattus norvegicus [12]): 2.4 mg/kg; ED50 (Rattus norvegicus [13]): 1.7 mg/kg; ED50 (Rattus norvegicus [14]): 7.7 mg/kg; ED50 (Rattus norvegicus [15]): 3.3 mg/kg; ED50 (Rattus norvegicus [16]): 2 mg/kg; ED50 (Rattus norvegicus [8]): Not significant |
| c1ccc(CNC2c3ccccc3Oc3ccccc32)nc1 | 4.8 | 96 | – |
| NC(=O)N(O)C1c2ccccc2Oc2ccccc21 | – | – | Delta TAO (Rattus norvegicus [17]): 88; Delta pH (Rattus norvegicus [18]): 1.9 |
| c1ccc2c(c1)Oc1ccccc1C2NC1CN2CCC1CC2 (stereo unspecified) | 2.4 | 65 | – |
| CN(C)C1CCN(C2c3ccccc3Oc3ccccc32)CC1 | 5.8 | 97 | – |
| C=CCNC1c2ccccc2Oc2ccccc21 | 4.4 | – | Delta TAO (Rattus norvegicus [10]): Not significant |
| c1cncc(CNC2c3ccccc3Oc3ccccc32)c1 | 4.2 | 94 | – |
| C=CCN(CC=C)C1c2ccccc2Oc2ccccc21 | 1.3 | – | – |
| c1cncc(NC2c3ccccc3Oc3ccccc32)c1 | – | – | Delta pH (Rattus norvegicus [9]): Not significant; Delta TAO (Rattus norvegicus [10]): Not significant |
| CCOC(=O)N1CCN(C2c3ccccc3Oc3ccccc32)CC1 | 2.2 | – | – |
| O=S1(=O)CCC(NC2c3ccccc3Oc3ccccc32)C1 (stereo unspecified) | 1.5 | 57 | – |
| CN(C)CC1CCCCN1C1c2ccccc2Oc2ccccc21 (stereo unspecified) | 5.2 | 95 | – |
| O=CNNC1c2ccccc2Oc2ccccc21 | – | – | Delta TAO (Rattus norvegicus [17]): 80; Delta pH (Rattus norvegicus [18]): 2 |
| CN1CCN(C2c3ccccc3Oc3ccccc32)CC1 | 5.4 | 97 | ED50 (Rattus norvegicus [19]): 6.8 mg/kg; ED50 (Rattus norvegicus [8]): Not significant |
| CN(C)C1CCCN(C2c3ccccc3Oc3ccccc32)C1 (stereo unspecified) | 3.1 | 80 | ED50 (Rattus norvegicus [20]): 8.9 mg/kg; ED50 (Rattus norvegicus [21]): 0.9 mg/kg; ED50 (Rattus norvegicus [22]): 3.2 mg/kg; ED50 (Rattus norvegicus [23]): 6.3 mg/kg; ED50 (Rattus norvegicus [24]): 1.2 mg/kg; ED50 (Rattus norvegicus [8]): Not significant |

| SMILES | Delta pH (Rattus norvegicus [1]) | Delta TAO (Rattus norvegicus [2]) | further results |
| --- | --- | --- | --- |
| CC(=N)NC1c2ccccc2Oc2ccccc21 | 1.1 | 88 | – |
| NC1c2ccccc2Oc2ccccc21 | 4.5 | 93 | – |
| NS(=O)(=O)NC1c2ccccc2Oc2ccccc21 | 2 | 87 | – |
| CS(=O)(=O)NC1c2ccccc2Oc2ccccc21 | – | – | Delta pH (Rattus norvegicus [9]): Not significant; Delta TAO (Rattus norvegicus [10]): Not significant |
| c1ccc(CNC2c3ccccc3Oc3ccccc32)cc1 | 1.9 | 69 | – |
| Cc1cc(C)n(C2c3ccccc3Oc3ccccc32)n1 | – | – | Delta pH (Rattus norvegicus [9]): Not significant; Delta TAO (Rattus norvegicus [10]): Not significant |
| c1cncc(C2CCCN2C2c3ccccc3Oc3ccccc32)c1 (stereo unspecified) | 1.8 | 65 | – |
| c1ccc2c(c1)Oc1ccccc1C2NCC1CCCCO1 (stereo unspecified) | 3.6 | 87 | – |
| CCO/C(C)=N\C1c2ccccc2Oc2ccccc21 | – | – | Delta TAO (Rattus norvegicus [17]): 97; Delta pH (Rattus norvegicus [18]): 4.4 |
| c1ccc2c(c1)Oc1ccccc1C2NCc1ccncc1 | 3.6 | 77 | – |
| CN(C1c2ccccc2Oc2ccccc21)C1c2ccccc2Oc2ccccc21 | – | 72 | Delta pH (Rattus norvegicus [11]): Not significant |
| c1ccc2c(c1)Oc1ccccc1C2N1CCNCC1 | 5.3 | 98 | – |
| c1ccc(NNC2c3ccccc3Oc3ccccc32)nc1 | 1.4 | 73 | – |
| CN(Cc1cccnc1)C1c2ccccc2Oc2ccccc21 | 3.6 | 92 | – |
| c1ccc2c(c1)Oc1ccccc1C2NCCN1CCOCC1 | 2.6 | 47 | – |
| CC(CCCc1ccccn1)NC1c2ccccc2Oc2ccccc21 (stereo unspecified) | 6.1 | 100 | – |
| CN(CCc1ccccn1)C1c2ccccc2Oc2ccccc21 | 5.6 | 99 | ED50 (Rattus norvegicus [25]): 4.8 mg/kg; ED50 (Rattus norvegicus [8]): Not significant |
| O=C1CCC(=O)N1C1c2ccccc2Oc2ccccc21 | – | – | Delta TAO (Rattus norvegicus [10]): Not significant; Delta pH (Rattus norvegicus [11]): Not significant |
| CC1=NCCN1CCNC1c2ccccc2Oc2ccccc21 | 3 | 88 | – |
| c1ccc2c(c1)Oc1ccccc1C2NC1=NCCS1 | 3.6 | 95 | – |
| CCN(CCc1ccccn1)C1c2ccccc2Oc2ccccc21 | 4.3 | 86 | – |
| c1ccc(CCNC2c3ccccc3Oc3ccccc32)nc1 | 5.9 | 99 | – |
| CCN1CCCC(N(C)C2c3ccccc3Oc3ccccc32)C1 (stereo unspecified) | 5.1 | 98 | – |
| c1cnc(NC2c3ccccc3Oc3ccccc32)nc1 | – | 48 | Delta pH (Rattus norvegicus [9]): Not significant |
